Laboratory results reported in ChEMBL document CHEMBL5096187, “Efficient Synthesis and Bioevaluation of Novel Dual Tubulin/Histone Deacetylase 3 Inhibitors as Potential Anticancer Agents” (J Med Chem, 2021).
Active and inactive are the calls of the source. No cut-off for these calls is given here.

Experiments:
[1] = In vivo inhibition of HDAC in tumor of mouse B16-F10 cells xenografted in C57BL/6 mouse assessed as increase in acetylated histone-H3 expression in presence of Entinostat by […] immunohistochemistry method; assay type: functional; parameters: scale not given: the % may be the effect or the level left
In short: (§1)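 Tumors from the 14-day i.p. B16-F10 study were formalin-fixed and paraffin-embedded. Sections were deparaffinized, treated with 3% H2O2, and antigen-retrieved at pH 9 and 80 °C overnight. Blocked with milk, incubated with anti-Ac-H3 at 4 °C overnight, then IgG secondary and hematoxylin counterstain. Ac-H3-positive ratio quantified from images.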

HCT-116 = assay: Antiproliferative activity against human HCT-116 cells assessed as inhibition of cell viability measured for 48 hrs by microplate reader based MTT assay; assay type: functional; details: HCT-116, 48 h
In short: (§2)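 Cells grown in RPMI-1640 with 10% FBS and seeded at 5000 cells/well. After overnight attachment, compound was added in medium with 0.1% DMSO for 48 h at 37 °C. Read-out was MTT for HCT-116, B16-F10 and A549, and CCK-8 for Jurkat (0.5 mg/mL, 4 h), with absorbance at 570 nm. IC50 from nonlinear regression; at least three independent experiments.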

B16-F10 [2] = assay: Induction of cell cycle arrest in mouse B16-F10 cells assessed as accumulation of cells in G2/M phase at 100 nM measured after 48 hrs by PI/RNaseA staining based flow cytometry analysis (Rvb= 5.76%); assay type: functional
[3] = Cardiotoxicity in C57BL/6 mouse ssessed as shortening of QTc level in presence of Entinostat by ECG analysis; assay type: toxicity
In short: (§3)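 Mice aged 6–8 weeks dosed by intragastric gavage once daily for 14 days; ECG and heart rate recorded on a PowerLab system.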

B16-F10 [4] = assay: Antiproliferative activity against mouse B16-F10 cells assessed as inhibition of cell viability measured for 48 hrs by microplate reader based MTT assay; assay type: functional; details: B16-F10, 48 h; in short: as §2
[5] = Antiproliferative activity against human YCC-11 cells assessed as inhibition of cell viability; assay type: functional, cell-based
B16-F10 [6] = assay: Induction of apoptosis in mouse B16-F10 cells assessed as late apoptotic cells at 100 nM incubated for 48 hrs by Annexin V-FITC/PI analysis (reference value: 0.00 %); assay type: functional
A549 = assay: Antiproliferative activity against human A549 cells assessed as inhibition of cell viability measured for 48 hrs by microplate reader based CCK-8 assay; assay type: functional; details: A549, 48 h
[7] = Cardiotoxicity in C57BL/6 mouse ssessed as shortening of QTc level by ECG analysis; assay type: toxicity; in short: as §3
B16-F10 [8] = assay: Antiproliferative activity against mouse B16-F10 cells assessed as inhibition of cell viability measured for 48 hrs in presence of Entinostat by microplate reader based MTT assay; assay type: functional; details: B16-F10, 48 h; in short: as §2
Tubulin (Sus scrofa) = Tubulin (Sus scrofa) (UniProt P02554+P02550); assay: Inhibition of pig brain tubulin polymerization at 10 uM measured after 20 mins by spectrometric method relative to control
In short: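 Pig brain tubulin was purified by three assembly/disassembly cycles and then phosphocellulose chromatography. Compound at 10 μM in PEM buffer with 1 mM GTP and 5% glycerol at 37 °C. Polymerization followed at 340 nm; inhibition taken at 20 min versus vehicle control.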

[9] = Toxicity in C57BL/6 mouse allografted with mouse B16-F10 cells assessed as morphological abnormalities in kidney at 5 mg/kg, ip administered for 14 days in presence of Entinostat by H and E staining based analysis; assay type: organism-based; details: in vivo, 336 h, time 14 day
In short: (§4)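 C57BL/6 mice with subcutaneous B16-F10 allografts, n = 8 per group, given i.p. injections once daily for 14 days. Single agents at 10 mg/kg; combination at 5 + 5 mg/kg. Vehicle: ethanol/polyoxyethylene castor oil/saline 1.25:1.25:7.5. Liver and kidney fixed in 4% paraformaldehyde, paraffin-embedded, H&E stained and examined by microscopy.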

B16-F10 [10] = assay: Inhibition of cell migration in mouse B16-F10 cells assessed as reduction in wound area ratio measured at 100 nM incubated for 24 hrs by wound healing assay; assay type: functional; parameters: scale not given: the % may be the effect or the level left
In short: (§5)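 Confluent B16-F10 monolayers, seeded overnight, were scratched with a pipette tip and washed to remove debris. Cells were then treated, and phase-contrast images were taken at 0 and 24 h. Migration distance or wound area measured manually against DMSO control; n = 3.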

B16-F10 [11] = assay: Antitumor activity against mouse B16-F10 cells allografted in C57BL/6 mouse assessed as tumor growth inhibition at 10 mg/kg, ip administered for 14 days in presence of Entinostat; assay type: functional; details: B16-F10, 336 h, time 14 day, read-out: TGI
In short: (§6)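 C57BL/6 mice were inoculated subcutaneously with 3×10⁵ B16-F10 cells in PBS and randomized (n = 8). Drugs in ethanol/polyoxyethylene castor oil/saline (1.25:1.25:7.5) or vehicle alone were given i.p. once daily for 14 days. Mice were sacrificed at day 14 and tumors weighed; TGI(%) = [1 − Wt/Wv] × 100 using mean tumor weights.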

[12] = Antiproliferative activity against human YCC3/7 cells assessed as inhibition of cell viability; assay type: functional, cell-based
[13] = Toxicity in C57BL/6 mouse allografted with mouse B16-F10 cells assessed as body weight loss at 10 mg/kg, ip administered for 14 days; details: in vivo, 336 h
B16-F10 [14] = assay: Induction of apoptosis in mouse B16-F10 cells assessed as early apoptotic cells at 100 nM incubated for 48 hrs by Annexin V-FITC/PI analysis (reference value: 1.68 %); assay type: functional
B16-F10 [15] = assay: Induction of apoptosis in mouse B16-F10 cells assessed as necrotic cells at 100 nM incubated for 48 hrs by Annexin V-FITC/PI analysis (reference value: 0.012 %); assay type: functional
B16-F10 [16] = assay: Antitumor activity against mouse B16-F10 cells allografted in C57BL/6 mouse assessed as reduction in tumor weight at 10 mg/kg, ip administered for 14 days in presence of Entinostat; assay type: functional, organism-based; details: time 14.0 day; in short: as §6
Jurkat = assay: Antiproliferative activity against human Jurkat cells assessed as inhibition of cell viability measured for 48 hrs by microplate reader based CCK-8 assay; assay type: functional
B16-F10 [17] = assay: Inhibition of cell migration in mouse B16-F10 cells assessed as reduction in wound area measured at 100 nM incubated for 24 hrs by wound healing assay; assay type: functional; parameters: scale not given: the % may be the effect or the level left; in short: as §5
[18] = Toxicity in C57BL/6 mouse allografted with mouse B16-F10 cells assessed as morphological abnormalities in kidney at 10 mg/kg, ip administered for 14 days by H and E staining based analysis; assay type: organism-based; details: in vivo, 336 h, time 14 day; in short: as §4
B16-F10 [19] = assay: Antitumor activity against mouse B16-F10 cells allografted in C57BL/6 mouse assessed as tumor growth inhibition at 10 mg/kg, ip administered for 14 days; assay type: functional; details: B16-F10, 336 h, time 14 day, read-out: TGI; in short: as §6
Tubulin = Tubulin (Sus scrofa, UniProt P02554+P02550); assay: Inhibition of pig brain tubulin polymerization by spectrometric method
In short: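 Phosphocellulose-purified pig brain tubulin mixed with graded compound concentrations in PEM buffer (100 mM PIPES, 1 mM MgCl2, 1 mM EGTA) plus 1 mM GTP and 5% glycerol. Absorbance at 340 nm and 37 °C; plateau absorbance used to calculate IC50.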

B16-F10 [20] = assay: Induction of apoptosis in mouse B16-F10 cells assessed as viable cells at 100 nM incubated for 48 hrs by Annexin V-FITC/PI analysis (reference value: 98.3 %); assay type: functional; details: read-out: Activity
B16-F10 [21] = assay: Upregulation of AC-H3 in mouse B16-F10 cells incubated for 12 hrs by Western blot analysis; assay type: functional, cell-based; details: dose 20-200 nM, DDE = dose-dependent effect
In short: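 B16-F10 cells (5 × 10⁵/well) treated 12 h with DMSO or compound, lysed in RIPA buffer. 30 μg protein separated by SDS-PAGE and blotted onto PVDF. Blocked 5% BSA 2 h, primary antibody overnight at 4 °C, secondary 1.5 h. Ac-H3 probed, with histone H3 and GAPDH as loading controls; band density quantified; three independent experiments.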

B16-F10 [22] = assay: Antitumor activity against mouse B16-F10 cells allografted in C57BL/6 mouse assessed as reduction in tumor weight at 10 mg/kg, ip administered for 14 days in presence of (2-phenylthiazol-4-yl)(3,4,5-trimethoxyphenyl)methanone; assay type: functional, organism-based; details: time 14.0 day; in short: as §6
[23] = Cardiotoxicity in C57BL/6 mouse ssessed as shortening of QTc level in presence of (2-phenylthiazol-4-yl)(3,4,5-trimethoxyphenyl)methanone by ECG analysis; assay type: toxicity; in short: as §3
[24] = Toxicity in C57BL/6 mouse allografted with mouse B16-F10 cells assessed as morphological abnormalities in kidney at 5 mg/kg, ip administered for 14 days in presence of (2-phenylthiazol-4-yl)(3,4,5-trimethoxyphenyl)methanone by H and E staining based analysis; assay type: organism-based; details: in vivo, 336 h, time 14 day; in short: as §4
B16-F10 [25] = assay: cells; details: Mus musculus, B16-F10, 48 h
[26] = In vivo inhibition of HDAC in tumor of mouse B16-F10 cells xenografted in C57BL/6 mouse assessed as increase in acetylated histone-H3 expression in presence of (2-phenylthiazol-4-yl)(3,4,5-trimethoxyphenyl)methanone by […] immunohistochemistry method; assay type: functional; parameters: scale not given: the % may be the effect or the level left; in short: as §1
B16-F10 [27] = assay: Antitumor activity against mouse B16-F10 cells allografted in C57BL/6 mouse assessed as tumor growth inhibition at 10 mg/kg, ip administered for 14 days in presence of (2-phenylthiazol-4-yl)(3,4,5-trimethoxyphenyl)methanone; assay type: functional; details: B16-F10, 336 h, time 14 day, read-out: TGI; in short: as §6
[28] = In vivo inhibition of HDAC in tumor of mouse B16-F10 cells xenografted in C57BL/6 mouse assessed as increase in acetylated histone-H3 expression by […] immunohistochemistry method; assay type: functional; parameters: scale not given: the % may be the effect or the level left; in short: as §1

Tubulin (Sus scrofa), sequence (P02550 whole entry, looked up): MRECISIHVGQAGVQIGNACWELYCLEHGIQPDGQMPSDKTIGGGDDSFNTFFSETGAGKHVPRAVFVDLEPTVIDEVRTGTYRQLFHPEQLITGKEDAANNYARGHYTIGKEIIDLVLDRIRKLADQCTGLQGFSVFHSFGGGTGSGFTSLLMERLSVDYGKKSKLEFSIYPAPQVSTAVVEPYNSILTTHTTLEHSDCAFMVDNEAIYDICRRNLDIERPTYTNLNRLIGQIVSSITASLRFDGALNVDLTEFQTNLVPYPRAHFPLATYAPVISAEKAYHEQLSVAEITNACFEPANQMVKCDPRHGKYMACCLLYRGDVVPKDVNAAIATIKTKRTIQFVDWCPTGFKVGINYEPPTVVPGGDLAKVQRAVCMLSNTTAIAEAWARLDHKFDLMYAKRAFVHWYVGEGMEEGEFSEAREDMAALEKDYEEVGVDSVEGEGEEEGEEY
Tubulin (Sus scrofa), sequence (P02554 whole entry, looked up): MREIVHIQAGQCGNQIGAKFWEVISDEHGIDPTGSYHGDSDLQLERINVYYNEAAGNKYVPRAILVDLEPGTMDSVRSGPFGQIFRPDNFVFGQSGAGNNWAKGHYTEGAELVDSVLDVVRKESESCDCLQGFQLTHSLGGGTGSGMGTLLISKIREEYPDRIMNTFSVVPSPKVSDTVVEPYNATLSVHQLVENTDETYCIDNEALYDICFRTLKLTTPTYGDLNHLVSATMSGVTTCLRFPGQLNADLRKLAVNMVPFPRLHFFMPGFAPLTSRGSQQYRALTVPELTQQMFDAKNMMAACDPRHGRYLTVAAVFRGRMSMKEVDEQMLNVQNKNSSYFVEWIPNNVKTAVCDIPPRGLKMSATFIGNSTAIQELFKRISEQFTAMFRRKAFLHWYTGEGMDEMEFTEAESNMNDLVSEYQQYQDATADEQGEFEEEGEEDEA

Row | IC50 (HCT-116) [nM] | IC50 (B16-F10 [4]) [nM] | IC50 (A549) [nM] | IC50 (Jurkat) [nM] | Structure (SMILES) | Activity (B16-F10 [2]) [%] | IC50 [5] [nM] | Activity (B16-F10 [6]) [%] | Activity [7] | IC50 [12] [nM] | Activity [13] | Activity (B16-F10 [14]) [%] | Activity (B16-F10 [15]) [%] | Activity [18] | inhibition in vivo at 10 mg/kg (B16-F10 [19]) [%] | viability at 0.1 µM (B16-F10 [20]) [%] | also measured
1 | 70 | 980 | 190 | 30 | COc1cc(C(=O)c2csc(-c3ccccc3)n2)cc(OC)c1OC | 76.58 | 1690 | 0.49 | Toxic | 1940 | Non-Toxic | 29.1 | 0.75 | Non-Toxic | 25 | 60.7 | Activity [1]: 16.3%; Activity [3]: Non-Toxic; IC50 (B16-F10 [8]): 1150 nM; inhibition (Tubulin (Sus scrofa)): 78%; Activity [9]: Non-Toxic; Activity (B16-F10 [10]): 16.24%; inhibition in vivo at 10 mg/kg (B16-F10 [11]): 53%; Activity (B16-F10 [16]): Active; Activity (B16-F10 [17]): 16.2%; IC50 (Tubulin): 7900 nM
2 | 1720 | 2260 | 1710 | 690 | Nc1ccccc1NC(=O)c1ccc(CNC(=O)OCc2cccnc2)cc1 [ENTINOSTAT] | 42.17 | 5560 | 22.4 | Toxic | 12900 | Non-Toxic | 16.3 | 1.37 | Non-Toxic | 47 | 59.9 | Activity (B16-F10 [21]): Dde; Activity (B16-F10 [22]): Active; Activity [23]: Non-Toxic; Activity [24]: Non-Toxic; IC50 (B16-F10 [25]): 1150 nM; Activity [26]: 16.3%; inhibition in vivo at 10 mg/kg (B16-F10 [27]): 53%; Activity [28]: 27.9%
